Measurements from ChEMBL document CHEMBL4190330, “Discovery of Potent and Selective A2A Antagonists with Efficacy in Animal Models of Parkinson's Disease and Depression” (ACS Med Chem Lett, 2017).
Converted amounts (≈) assume the structure as drawn.

Legend:
[1] = Oral bioavailability in Wistar rat at 10 mg/kg administered via gavage by LC-MS/MS analysis; assay type: ADME, organism-based; conditions: in vivo
Method in brief: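 Male Wistar rats, n = 4; oral dose 10 mg/kg as suspension in 1% Tween 80 with 0.5% w/v NaCMC; values are means.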

[2] = Permeability across apical to basolateral side in human Caco2 cells; assay type: ADME, cell-based; conditions: caco-2
[3] = target: T1, Nuclear receptor subfamily 1 group I member 2 (Homo sapiens, UniProt O75469); experiment: Transactivation of recombinant human PXR expressed in HepG2 cells after 42 hrs by dual luciferase reporter gene assay; assay type: ADME, cell-based
T1 sequence (O75469 whole entry): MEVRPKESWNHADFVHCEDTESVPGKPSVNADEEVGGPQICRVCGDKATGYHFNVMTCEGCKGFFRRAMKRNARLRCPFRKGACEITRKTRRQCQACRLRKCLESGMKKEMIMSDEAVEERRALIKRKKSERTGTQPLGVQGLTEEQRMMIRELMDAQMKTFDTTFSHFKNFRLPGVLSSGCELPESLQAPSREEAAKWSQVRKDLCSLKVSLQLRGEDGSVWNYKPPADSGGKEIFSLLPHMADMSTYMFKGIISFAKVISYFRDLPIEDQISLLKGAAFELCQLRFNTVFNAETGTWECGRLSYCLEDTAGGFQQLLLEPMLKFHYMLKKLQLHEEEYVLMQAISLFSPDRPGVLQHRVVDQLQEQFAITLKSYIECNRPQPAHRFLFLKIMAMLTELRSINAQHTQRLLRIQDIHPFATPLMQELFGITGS

[4] = Volume of distribution at steady state in Wistar rat at 3 mg/kg, iv by LC-MS/MS analysis; assay type: ADME, organism-based; conditions: in vivo, read-out: Vdss
Method in brief: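 Male Wistar rats, n = 4; iv dose 3 mg/kg in 10% NMP, 10% Cremophor EL, acetate buffer pH 4.2 q.s.; values are means.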

[5] = Protein binding in rat plasma; assay type: ADME, cell-free; conditions: read-out: PPB (converted)
[6] = Metabolic stability in human liver microsomes assessed as metabolic rate; assay type: ADME, microsome
Method in brief: (§1)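 Liver microsomes (mouse, rat, dog, human) at 0.125 mg/mL protein; metabolic rate expressed as nmol/min/mg.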

[7] = target: T2, Adenosine receptor A2b (Homo sapiens) (UniProt P29275); experiment: Antagonist activity at human A2B receptor expressed in HEK293 cell membranes assessed as inhibition of NECA-induced cAMP level at 10 uM pretreated for 15 mins followed by NECA addition measured after 15 mins by HTRF assay; assay type: functional, cell-based
T2 sequence (whole entry): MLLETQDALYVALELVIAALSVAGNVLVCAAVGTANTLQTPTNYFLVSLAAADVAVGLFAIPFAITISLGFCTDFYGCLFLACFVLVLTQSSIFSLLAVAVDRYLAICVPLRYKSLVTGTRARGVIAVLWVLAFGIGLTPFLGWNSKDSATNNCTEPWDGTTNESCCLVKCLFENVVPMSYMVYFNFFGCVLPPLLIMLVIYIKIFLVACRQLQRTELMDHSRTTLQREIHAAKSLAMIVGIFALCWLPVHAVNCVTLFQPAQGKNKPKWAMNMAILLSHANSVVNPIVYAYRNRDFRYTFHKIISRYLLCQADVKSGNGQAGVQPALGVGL
Method in brief: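 HTRF cAMP functional assay on the human receptor isoform, run in triplicate at 12 concentrations with a top concentration of 10 µM, in two independent experiments. Inhibition at 10 µM is recorded where no Ki could be derived.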

[8] = Solubility of the compound at pH 4; assay type: physicochemical; conditions: buffer
Rattus norvegicus [9] = experiment: Anti-parkinson's activity in po dosed Wistar rat assessed as reversal of haloperidol-induced catalepsy measured after 1 to 4 hrs; assay type: functional, organism-based
Method in brief: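 Haloperidol-induced catalepsy in rats; oral dosing; catalepsy scored at 1, 2 and 4 h; ED50 derived; mean ± SEM, n=6-7.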

Homo sapiens = species: Homo sapiens; experiment: Selectivity ratio of Ki for displacement of [3H]-MRS-1754 from human A2B receptor expressed in HEK293 cell membranes to Ki for displacement of [3H]ZM241385 from human A2A receptor expressed in HEK293 cell membranes
Method in brief: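 Radioligand binding used membranes from HEK-293 cells overexpressing each human adenosine receptor isoform. Points were run in triplicate, and 8-concentration IC50 curves were plotted to give Ki. The selectivity value is the Ki at the off-target isoform divided by the Ki at hA2A.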

Adenosine receptor A1 = target: T3, Adenosine receptor A1 (Homo sapiens, UniProt P30542); experiment: Displacement of [3H]-DPCPX from human A1 receptor expressed in HEK293 cell membranes after 90 mins radioligand binding assay
T3 sequence (P30542 whole entry): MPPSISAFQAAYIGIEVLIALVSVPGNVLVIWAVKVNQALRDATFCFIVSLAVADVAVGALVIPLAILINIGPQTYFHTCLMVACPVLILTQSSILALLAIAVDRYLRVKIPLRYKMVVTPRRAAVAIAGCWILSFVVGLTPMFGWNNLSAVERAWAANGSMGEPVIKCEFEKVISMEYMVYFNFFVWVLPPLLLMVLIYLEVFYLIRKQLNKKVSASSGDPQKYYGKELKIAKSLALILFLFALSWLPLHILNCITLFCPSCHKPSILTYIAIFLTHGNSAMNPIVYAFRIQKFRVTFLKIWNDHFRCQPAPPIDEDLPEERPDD
Method in brief: (§2)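 Membranes from HEK-293 cells overexpressing the relevant human adenosine receptor subtype; all points in triplicate; Ki derived from 8-concentration IC50 curves.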

[10] = AUC (0 to t) in Wistar rat at 10 mg/kg, po administered via gavage by LC-MS/MS analysis; assay type: ADME, organism-based; conditions: in vivo
[11] = Metabolic stability in rat liver microsomes assessed as metabolic rate; assay type: ADME, microsome; method in brief: as §1
Adenosine receptor A2b = target: T4, Adenosine receptor A2b (Homo sapiens, UniProt P29275); experiment: Displacement of [3H]-MRS-1754 from human A2B receptor expressed in HEK293 cell membranes after 90 mins radioligand binding assay; method in brief: as §2
T4 sequence (P29275 whole entry): T2 sequence (whole entry)

Cytochrome P450 2C19 = Cytochrome P450 2C19 (Homo sapiens, UniProt P33261); experiment: Inhibition of CYP2C19 (unknown origin); assay type: ADME
Adenosine receptor A2a = Adenosine receptor A2a (Rattus norvegicus, UniProt P30543); experiment: Antagonist activity at rat A2A receptor assessed as reduction in CGS-21680-induced cAMP level pretreated for 15 mins followed by CGS-21680 addition measured after 30 mins by HTRF assay; assay type: functional
Method in brief: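 HTRF-based cAMP functional assay; each compound tested at 12 concentrations, every point in triplicate; Ki given as mean of two independent experiments (n=2).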

Mus musculus = experiment: Antidepressant-like activity in po dosed mouse assessed as reduction in immobility time treated 1 hr prior to testing measured last 4 mins of 6 mins test by forced swim test
hERG = hERG (Homo sapiens, UniProt Q12809); experiment: Inhibition of human ERG at 10 uM relative to control
Rattus norvegicus [12] = experiment: Toxicity in 6-OHDA-lesioned Wistar rat model of parkinson's disease assessed as induction of dyskinesia at 0.3 to 3 mg/kg, po administered twice daily for 21 days; assay type: organism-based; conditions: in vivo, 504 h
Method in brief: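 6-OHDA-lesioned rats given oral test compound (0.3-3 mg/kg) with L-DOPA, repeated daily; abnormal involuntary movements scored; mean ± SEM, n=6-7.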

[13] = Protein binding in dog plasma; assay type: ADME, cell-free, Canis lupus familiaris; conditions: read-out: PPB (converted)

Sequence of Adenosine receptor A2a (P30543 whole entry): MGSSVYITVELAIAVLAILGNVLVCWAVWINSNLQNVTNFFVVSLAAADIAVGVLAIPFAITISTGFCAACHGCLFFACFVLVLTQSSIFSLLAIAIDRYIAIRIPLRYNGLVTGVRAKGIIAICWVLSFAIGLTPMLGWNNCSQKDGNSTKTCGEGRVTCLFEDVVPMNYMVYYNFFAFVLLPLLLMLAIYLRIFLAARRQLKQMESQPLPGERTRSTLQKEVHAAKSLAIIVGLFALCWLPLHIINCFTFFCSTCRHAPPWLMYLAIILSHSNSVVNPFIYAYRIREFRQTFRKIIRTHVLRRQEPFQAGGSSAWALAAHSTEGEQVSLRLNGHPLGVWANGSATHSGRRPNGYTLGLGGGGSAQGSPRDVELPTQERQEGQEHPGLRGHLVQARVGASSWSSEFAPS
Sequence of Cytochrome P450 2C19 (P33261 whole entry): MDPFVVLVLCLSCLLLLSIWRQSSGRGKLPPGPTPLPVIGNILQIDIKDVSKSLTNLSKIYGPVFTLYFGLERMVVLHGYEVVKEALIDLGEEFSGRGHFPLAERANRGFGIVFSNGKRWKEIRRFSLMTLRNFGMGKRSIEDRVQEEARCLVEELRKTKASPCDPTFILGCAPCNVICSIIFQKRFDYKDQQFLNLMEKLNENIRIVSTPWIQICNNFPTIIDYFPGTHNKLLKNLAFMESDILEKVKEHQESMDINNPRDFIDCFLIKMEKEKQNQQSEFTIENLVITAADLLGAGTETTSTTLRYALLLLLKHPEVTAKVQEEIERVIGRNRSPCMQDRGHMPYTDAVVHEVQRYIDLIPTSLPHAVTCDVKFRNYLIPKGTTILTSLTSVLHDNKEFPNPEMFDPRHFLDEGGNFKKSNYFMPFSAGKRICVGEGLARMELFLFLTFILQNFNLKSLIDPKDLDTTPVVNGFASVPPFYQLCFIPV
Sequence of hERG (Q12809 whole entry): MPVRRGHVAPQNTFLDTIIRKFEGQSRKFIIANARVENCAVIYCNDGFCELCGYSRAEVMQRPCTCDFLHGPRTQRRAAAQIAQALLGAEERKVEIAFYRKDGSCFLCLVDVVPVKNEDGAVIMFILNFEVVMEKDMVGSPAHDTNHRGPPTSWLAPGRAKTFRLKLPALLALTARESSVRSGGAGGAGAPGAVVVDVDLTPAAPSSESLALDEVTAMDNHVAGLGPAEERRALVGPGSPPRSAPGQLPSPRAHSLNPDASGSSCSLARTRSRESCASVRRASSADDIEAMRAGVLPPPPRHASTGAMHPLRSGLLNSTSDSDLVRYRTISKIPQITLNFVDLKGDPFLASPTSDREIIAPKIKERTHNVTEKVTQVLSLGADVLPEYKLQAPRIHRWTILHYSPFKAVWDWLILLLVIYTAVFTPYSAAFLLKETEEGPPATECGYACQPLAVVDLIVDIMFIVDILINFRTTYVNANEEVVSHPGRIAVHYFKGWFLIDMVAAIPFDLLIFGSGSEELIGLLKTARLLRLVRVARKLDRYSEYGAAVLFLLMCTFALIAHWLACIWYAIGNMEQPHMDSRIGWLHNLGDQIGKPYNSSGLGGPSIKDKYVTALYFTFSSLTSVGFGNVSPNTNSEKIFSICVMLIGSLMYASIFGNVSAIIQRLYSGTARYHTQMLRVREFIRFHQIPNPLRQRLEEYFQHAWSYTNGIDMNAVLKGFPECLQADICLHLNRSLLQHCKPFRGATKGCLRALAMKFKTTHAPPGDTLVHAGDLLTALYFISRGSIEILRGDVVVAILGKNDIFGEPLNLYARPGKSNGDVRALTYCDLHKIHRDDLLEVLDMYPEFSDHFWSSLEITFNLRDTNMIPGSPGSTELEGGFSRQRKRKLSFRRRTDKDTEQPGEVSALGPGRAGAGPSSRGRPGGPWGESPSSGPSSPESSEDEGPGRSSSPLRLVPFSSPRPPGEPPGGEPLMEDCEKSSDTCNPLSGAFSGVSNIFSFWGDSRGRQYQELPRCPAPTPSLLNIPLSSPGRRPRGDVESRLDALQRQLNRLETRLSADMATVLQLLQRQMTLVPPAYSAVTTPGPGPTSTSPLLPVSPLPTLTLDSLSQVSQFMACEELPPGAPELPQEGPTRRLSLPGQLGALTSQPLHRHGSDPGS

bioavailability [1]: 32%
permeability [2]: Permeable
EC50 [3]: > 60 µM
Vd [4]: 3.6 L/kg
fraction unbound [5]: 0.18
Drug metabolism [6]: 0.14 nmol/min/mg
inhibition [7]: < 50%
solubility [8]: 486 µM (≈ 276 µg/mL)
Ki (Adenosine receptor A1): 1.7 µM
AUC(0-t) [10]: 2.2 µM·h
Drug metabolism [11]: 0 nmol/min/mg
Ki (Adenosine receptor A2b): 5 µM
IC50 (Cytochrome P450 2C19): > 10 µM
Ki (Adenosine receptor A2a): 0.00044 to 0.0044 µM
fraction unbound [13]: 0.22
SMILES: COCCOc1ccc(N2CCN(CCn3c(=O)n(C)c4c3nc(N)n3nc(-c5nccs5)nc43)CC2)cc1F
Activity (Rattus norvegicus [9]): Dose-dependent effect
ED50 (Rattus norvegicus [9]): 4.49 mg/kg
Ratio Ki (Homo sapiens): > 3000
ED50 (Mus musculus): 5.29 mg/kg
inhibition at 10 µM (hERG): 38%
Activity (Rattus norvegicus [12]): Non-Toxic
